Measurements published in ChEMBL document CHEMBL3526088, “The intestine as an important contributor to prasugrel active metabolite formation in vivo” (Drug Metab Dispos, 2011).

Legend:
Liver microsome [1] = test: Drug metabolism in human liver microsomes assessed as R-138727 formation at 1.6 to 200 uM measured per protein after 15 mins incubation; format: ADME; settings: 0.25 h
Liver microsome [2] = test: Intrinsic clearance in human liver microsomes assessed as R-138727 formation at 1.6 to 200 uM measured per protein after 15 mins incubation; format: ADME; settings: 0.25 h
Liver microsome [3] = test: Drug metabolism in dog liver microsomes assessed as R-138727 formation measured per protein at 1.6 to 200 uM after 15 mins incubation; format: ADME, Canis lupus familiaris; settings: 0.25 h
Outline: (§1)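 Preincubated 5 min at 37°C, then R-95913 added (1.6–200 μM final) and incubated 15 min at 37°C, in triplicate. Stopped with methoxyphenacyl bromide and internal standard in acetonitrile, solid-phase extracted, and analysed by HPLC. Michaelis-Menten fit, CLint = Vmax/Km.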

[4] = Drug metabolism in human intestinal microsomes assessed as R-138727 formation at 1.6 to 200 uM after 15 mins incubation; format: ADME, Intestine, Microsome; settings: 0.25 h; outline: as §1
[5] = Drug metabolism in dog intestinal microsomes assessed as R-138727 formation measured per protein at 1.6 to 200 uM after 15 mins incubation; format: ADME, Canis lupus familiaris, Intestine, Microsome; settings: 0.25 h; outline: as §1
[6] = Intrinsic clearance in dog intestinal microsomes assessed as R-138727 formation measured per protein at 1.6 to 200 uM after 15 mins incubation; format: ADME, Canis lupus familiaris, Intestine, Microsome; settings: 0.25 h
Outline: (§2)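 Microsomes (1 mg protein/ml; dog intestinal, dog liver or human intestinal) in 43 mM potassium phosphate pH 7.4 with an NADPH-generating system and 5 mM glutathione, in triplicate. After 5 min preincubation at 37°C, R-95913 (1.6–200 µM final) was added for 15 min at 37°C. Product was derivatised with methoxyphenacyl bromide, extracted by SPE and measured by HPLC. Michaelis–Menten fit; CLint = Vmax/Km.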

[7] = Drug metabolism in human intestinal microsomes assessed as R-138727 formation measured per protein at 1.6 to 200 uM after 15 mins incubation; format: ADME, Intestine, Microsome; settings: 0.25 h; outline: as §1
Liver microsome [8] = test: Intrinsic clearance in dog liver microsomes assessed as R-138727 formation measured per protein at 1.6 to 200 uM after 15 mins incubation; format: ADME, Canis lupus familiaris; settings: 0.25 h; outline: as §2
[9] = Intrinsic clearance in human intestinal microsomes assessed as R-138727 formation measured per protein at 1.6 to 200 uM after 15 mins incubation; format: ADME, Intestine, Microsome; settings: 0.25 h; outline: as §2
Liver microsome [10] = test: Drug metabolism in dog liver microsomes assessed as R-138727 formation at 1.6 to 200 uM after 15 mins incubation; format: ADME, Canis lupus familiaris; settings: 0.25 h; outline: as §1
[11] = Drug metabolism in dog intestinal microsomes assessed as R-138727 formation at 1.6 to 200 uM after 15 mins incubation; format: ADME, Canis lupus familiaris, Intestine, Microsome; settings: 0.25 h; outline: as §1
Liver microsome [12] = test: Drug metabolism in human liver microsomes assessed as R-138727 formation at 1.6 to 200 uM after 15 mins incubation; format: ADME; settings: 0.25 h
Canis familiaris [13] = test: Drug metabolism in beagle dog assessed as fraction of R-95913 hydrolysis to R-138727 formation at 1 mg/kg, intraduodenal; format: ADME, organism-based, Canis lupus familiaris; set-up: dose 1 mg/kg, route intraduodenal; settings: in vivo, other
Outline: (§3)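 Male beagle dogs (n = 6, 9–12 kg) with portal- and hepatic-vein cannulas, fasted about 19 h, got 1 mg/kg intraduodenally in 5% N,N-dimethylacetamide–95% PEG 400. Portal, hepatic and jugular blood was drawn into heparin at 1–120 min. Plasma was precipitated with acetonitrile (phenacetin internal standard) and analysed by LC-MS/MS in MRM mode. AUC0–2h was by trapezoidal noncompartmental analysis, mean ± S.D.; availability fractions were calculated from these AUCs.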

Canis familiaris [14] = test: Drug metabolism in beagle dog assessed as fraction of compound hydrolysis to R-95913 formation in intestine at 1 mg/kg, intraduodenal; format: ADME, organism-based, Canis lupus familiaris; set-up: dose 1 mg/kg, route intraduodenal; settings: in vivo, other; outline: as §3
Canis familiaris [15] = test: Drug metabolism in beagle dog assessed as product of fraction of intestinal absorption and fraction of compound hydrolysis to R-95913 formation in intestine at 1 mg/kg, intraduodenal; format: ADME, organism-based, Canis lupus familiaris; set-up: dose 1 mg/kg, route intraduodenal; settings: in vivo, other; outline: as §3
Canis familiaris [16] = test: Drug metabolism in beagle dog assessed as R-138727 formation in liver at 1 mg/kg, intraduodenal; format: ADME, organism-based, Canis lupus familiaris; set-up: dose 1 mg/kg, route intraduodenal; settings: in vivo, other; outline: as §3
Canis familiaris [17] = test: Drug metabolism in beagle dog assessed as fraction of compound hydrolysis to R-138727 formation in intestine at 1 mg/kg, intraduodenal; format: ADME, organism-based, Canis lupus familiaris; set-up: dose 1 mg/kg, route intraduodenal; settings: in vivo, other; outline: as §3
Canis familiaris [18] = test: Drug metabolism in beagle dog assessed as product of fraction of intestinal absorption and fraction of compound hydrolysis to R-138727 formation in intestine at 1 mg/kg, intraduodenal; format: ADME, organism-based, Canis lupus familiaris; set-up: dose 1 mg/kg, route intraduodenal; settings: in vivo, other; outline: as §3
Canis familiaris [19] = test: Drug metabolism in beagle dog assessed as R-95913 formation in liver at 1 mg/kg, intraduodenal; format: ADME, organism-based, Canis lupus familiaris; set-up: dose 1 mg/kg, route intraduodenal; settings: in vivo, other; outline: as §3

Vmax (Liver microsome [1]) | CLH (Liver microsome [2]) | Vmax (Liver microsome [3]) | Km [4] | Vmax [5] | CL [6] | Vmax [7] | CLint (Liver microsome [8]) | CL [9] | Km (Liver microsome [10]) | Km [11] | Km (Liver microsome [12]) | Fm (Canis familiaris [13]) | Fm (Canis familiaris [14]) | Fm (Canis familiaris [15]) | Fm (Canis familiaris [16]) | Fm (Canis familiaris [17]) | Fm (Canis familiaris [18]) | Fm (Canis familiaris [19]) | SMILES
247 pmol/min/mg | 9.6 µL/min/mg | 379.9 pmol/min/mg | 80.4 µM | 49.8 pmol/min/mg | 1.2 µL/min/mg | 89.2 pmol/min/mg | 20.6 µL/min/mg | 1.1 µL/min/mg | 18.5 µM | 42.7 µM | 26 µM | – | – | – | – | – | – | – | O=C1C=C2CN(C(C(=O)C3CC3)c3ccccc3F)CCC2S1 (centres undefined)
– | – | – | – | – | – | – | – | – | – | – | – | 0.23 | 0.83 | 0.8 | 0.75 | 0.13 | 0.13 | 0.08 | CC(=O)Oc1cc2c(s1)CCN(C(C(=O)C1CC1)c1ccccc1F)C2 (centres undefined) [PRASUGREL]
